The structures appear in SMILES notation. Out of some 310,000 compounds screened, about 1,400 (0.45%) were called active.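 How the source made its calls: active means calcium response B-score plate-corrected fluorescence ratio at least 3 library SD, with starting fluorescence B-score inside 5 SD; inactive means the rest.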 The full list was thinned out, with actives kept by preference.

Sequence of Mas-related G-protein coupled receptor member X1 (Homo sapiens) (Q96LB2 whole entry, looked up): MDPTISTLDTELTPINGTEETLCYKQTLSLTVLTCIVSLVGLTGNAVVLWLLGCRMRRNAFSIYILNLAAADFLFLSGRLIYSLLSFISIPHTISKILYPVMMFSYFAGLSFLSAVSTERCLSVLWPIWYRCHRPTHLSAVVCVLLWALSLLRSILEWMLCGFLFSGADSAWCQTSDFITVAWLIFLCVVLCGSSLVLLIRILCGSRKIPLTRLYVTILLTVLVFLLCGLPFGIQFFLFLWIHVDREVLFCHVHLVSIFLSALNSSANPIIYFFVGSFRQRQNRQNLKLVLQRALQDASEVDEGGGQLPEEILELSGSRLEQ

In this assay the target is Mas-related G-protein coupled receptor member X1 (Homo sapiens) (UniProt Q96LB2). Kind of assay: agonists of human MrgX1 receptor, primary screen, HEK293 cells, Fluo-4 calcium flux (AID 588627).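 On B-score: B-score of the peak-minus-trough calcium fluorescence change over baseline.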 The note with it: Fluo-4 calcium fluorescence, agonist mode, at 10 µM; active compounds read high. The method in brief:
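Test system: HEK293 cells stably expressing human MrgX1 receptor; amount: 15,000 cells per well; doses: compound delivered in addition one of three; times: overnight plating before 1 h dye loading; detection: Fluo-4 NW calcium-flux fluorescence, kinetic read; read-out basis: B-scored fluorescence response ratio; controls: positive and negative controls per plate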
`O=C(COC(=O)/C=C/c1cccc(Cl)c1)NCCc1ccccc1`: the B-score entry is “inactive”.
The value for `Cc1ccc(-n2cc(CN(C)Cc3nccn3C)c(-c3cccc(C)c3)n2)cc1` was “inactive”; that for `O=C(Cc1csc(Nc2nc(=S)[nH]c3ccccc23)n1)NCCCN1CCN(c2cccc(Cl)c2)CC1` was “inactive”; that for `Cc1cccc(N(C)C(=O)CN2C(=O)COc3ccc(S(=O)(=O)N4CCCCCC4)cc32)c1` was 46.3 (active).
The value for `COc1ccc(NC2CC(=O)N(C)C2=O)cc1` (configuration not stated) was “inactive”; that for `Cc1cc(=O)oc2c3c(cc(OCC(=O)N[C@H](C(=O)O)c4ccccc4)c12)OC(C)(C)CC3` was “inactive”; that for `CCN1/C(=C/c2ccc3ccc(C)cc3[n+]2CC)Sc2ccccc21` was 123 (active).
The entry for `O=C(Cn1ccc2cc(S(=O)(=O)N3CCCC3)ccc21)NCc1ccccc1` is “inactive”; for `O=C(NNC(=S)NCc1ccco1)C(c1ccccc1)c1ccccc1` it is “inactive”; for `CCCc1nc(N2CCN(C)CC2)c2sc(=S)n(-c3ccccc3)c2n1` it is “inactive”.
Consider `COC(=O)C1=C(C(=O)OC)C(c2cc([N+](=O)[O-])ccc2O)c2sc(=O)[nH]c2S1` (configuration not stated), for which the B-score result is “inactive”.
The figure for `CC(C)CC(=O)NC(=S)NNC(=O)c1cccc([N+](=O)[O-])c1` is 70.6 (active); for `COC(=O)C1=C(C(=O)c2ccc(C)cc2)C(c2ccccc2)n2nnnc2N1` (configuration not stated) it is “inactive”.
The entry for `O=C(O)c1ccc(/C=C2\SC(=S)N(NC(=O)c3ccc(Br)cc3)C2=O)cc1` is “inactive”; for `CCOc1cccc(OCCCOc2cccc3cccnc23)c1` it is “inactive”.
The value for `O=C(/C=C/c1cccc([N+](=O)[O-])c1)N1CCN(Cc2ccccc2)CC1` was “inactive”.
As to `CCCCN1C(=O)/C(=C/C=C2/C=Cc3ccccc3N2CC)SC1=S`, the B-score entry is “inactive”.
The entry for `CCCOc1ccc(C2c3c(oc4cc(C)c(C)cc4c3=O)C(=O)N2CCCN2CCOCC2)cc1` (configuration not stated) is “inactive”.
The value for `CC(C)C(=O)NCC(c1cccs1)S(=O)(=O)c1ccc(F)cc1` (configuration not stated) was “inactive”.
The figure for `CC[n+]1cc(C)ccc1/C=C/c1ccc(N(C)C)cc1` is 27.3 (active).
Consider `CN(C)/C(=N\OC(=O)c1ccccc1)c1nonc1N`, for which the B-score result was “inactive”.
The value for `O=c1c2cc(Br)ccc2nc(-c2cccc(Cl)c2)n1O` was 67.7 (active); that for `CCC1(c2ccccc2)NC(=O)N(CC(=O)c2ccc3c(c2)OCO3)C1=O` (configuration not stated) was “inactive”.
Consider `CCOC(=O)c1[nH]c2ccc(C)cc2c1N=C(C)N(C)C`, for which the B-score was 44.7 (active).
The entry for `CCc1noc(C)c1C(=O)NNC(=O)c1ccc(F)cc1` is “inactive”; for `COc1ccc(OC)c(C(=O)c2ccc(C(=O)O)cc2)c1` it is “inactive”.
The entry for `CC(=O)c1ccc(N=C2SCCCN2C(=O)C2CCCCC2)cc1` is “inactive”; for `CSCc1nnc(NC(=O)c2ccc(S(=O)(=O)N3CCCCC3C)cc2)o1` (configuration not stated) it is “inactive”.
For `C#CCOCCOCCOCCNc1nc(N2CCN(C(=O)CCCCCCCCCCNC(=O)[C@H]([C@@H](C)CC)n3cc(CCCCN=C(N)N)nn3)CC2)nc(N2CCN(C(=O)CCCCCCCCCCNC(=O)[C@H](CO)n3cc(CCCSC)nn3)CC2)n1`, the B-score result is “inactive”.
For `COc1cc(/C=C2/SC(=S)N(Cc3ccccc3)C2=O)cc(OC)c1O`, the B-score result was “inactive”.
The entry for `CCN(CC(=O)Nc1ccc2c(c1)OCCO2)Cc1cc(=O)oc2cc(C)c(C)cc12` is “inactive”; for `CCCOc1ccc(Cn2ccnc2)cc1[N+](=O)[O-]` it is “inactive”; for `COc1ccc(OC)c(C(=O)c2ccc(Cl)cc2)c1` it is 29.4 (active).
The figure for `CCN(CC)c1ccc2oc(=O)c(C)nc2c1` is 27 (active); for `O=C(NC(Cc1ccccc1)C(=O)N1CCCC(C(F)(F)F)C1)c1ccccc1` (configuration not stated) it is “inactive”; for `CN(CC(O)COc1ccc(S(=O)(=O)N2CCOCC2)cc1Cl)C1CCCCC1` (configuration not stated) it is “inactive”.
The entry for `CCCCCC(=O)NC(=S)NNC(=O)c1ccc([N+](=O)[O-])cc1` is “inactive”; for `COc1cc2c3c(c1)/C(=C1/SC(=S)NC1=O)C(=O)N3C(C)(C)C=C2C` it is “inactive”.
In the case of `N#C/C(=C/c1ccc(N2CCCCC2)o1)C(=O)NCCc1c[nH]c2ccccc12`, the B-score is 37.2 (active).
The entry for `CCc1cccc(C)c1NC(=O)COC(=O)Cc1ccsc1` is “inactive”.
The entry for `CCCCN1C(N)=NC[C@@H]1Cc1ccccc1` is “inactive”; for `Cc1cccc(-c2nc3c(c(SCC(=O)N4CCOCC4)n2)CCCC3)c1` it is “inactive”; for `CCCc1[nH]nc2c1C(c1ccc(OC(=O)c3ccco3)cc1)C(C#N)=C(N)O2` (configuration not stated) it is “inactive”.
The figure for `CCN(Cc1nc2ccccc2c(=O)[nH]1)Cc1cc(=O)oc2cc(C)c(C)cc12` is 34.9 (active).
For the molecule `O=C1C(=O)N(c2ccccc2)c2ccccc21`, the B-score is 29.6 (active).
The entry for `C#CCOc1ccc(/C=C2/C(=O)NN(c3ccccc3)C2=O)cc1OC` is “inactive”; for `Cc1ccnc(SCC(N)=O)n1` it is “inactive”; for `Cc1[nH]n(-c2cccc(Cl)c2)c(=O)c1/C=N/n1c(C)nc2ccccc2c1=O` it is “inactive”.
The entry for `CS(=O)(=O)N(CC(=O)N1CCc2ccccc2C1)c1ccc(Br)cc1` is “inactive”; for `CN(CCc1ccccn1)C(=O)c1ccc(OC2CCN(CCc3ccccc3)CC2)cc1` it is “inactive”; for `COc1cc(OC)cc(C(=O)N[C@H](C(=O)OCC(=O)NC(C)c2ccccc2)C(C)C)c1` (some centres not stated) it is 36 (active).
The value for `Cc1cc2nc(C(F)(F)F)cc(-c3cccs3)n2n1` was “inactive”; that for `C=CCNC(=S)NNC(=O)c1cc(Cl)ccc1OC` was “inactive”.
Regarding `Cc1ccc(OCC(=O)NC(C)c2ccccc2)cc1C` (configuration not stated), the B-score result is “inactive”.
`CCNc1nc(NC(C)C)nc(OCCOC(=O)c2ccccc2)n1`: the B-score result is “inactive”.
As to `Cc1n[nH]c(=O)c2c1nnn2Cc1ccc(F)cc1`, the B-score entry is “inactive”.
The value for `COc1ccccc1/C=C/CN1CCC(CO)(Cc2ccccc2)CC1` was “inactive”; that for `COc1ccc(-c2ccnc(SCC(=O)N3CCOCC3)n2)cc1` was “inactive”.
Consider `COCCCNc1nc2ccccc2nc1NS(=O)(=O)c1ccc(F)cc1`, for which the B-score entry was “inactive”.
For the molecule `Cc1nc2sc(C(=O)c3ccccc3)c(N)c2c2c1CCCC2`, the B-score result is “inactive”.
On to `COc1ccc(S(=O)(=O)N2CCN(c3ncnc4c(-c5ccccc5)nsc34)CC2)cc1`, for which the B-score entry was “inactive”.
Consider `CCCNC(=S)N1CCC(NC(=O)c2ccc(OC)cc2)CC1`, for which the B-score entry was “inactive”.
Take `COc1ccc2c(c1)SC(C)CC2=O` (configuration not stated): the B-score entry was “inactive”.
Consider `CN(C)c1ccc(CNC(=O)CN2C(=O)COc3ccc(S(=O)(=O)N4CCCC4)cc32)cc1`, for which the B-score entry was “inactive”.
The entry for `CN(c1cccc(NC(=O)Nc2ccc(Cl)cc2)c1)S(C)(=O)=O` is “inactive”.
Turning to `Cc1ccc(S(=O)(=O)N(CC(=O)NN=C2CCN(C)CC2)c2ccc(F)cc2)cc1`, the B-score result is “inactive”.
The entry for `COc1ccc(-c2nc(CN3CCN(c4ncccn4)CC3)c(C)o2)cc1C` is “inactive”.
In the case of `Cc1ccnc(-n2sc3ccccc3c2=O)n1`, the B-score is 37 (active).
The value for `Cc1ccc(-c2nn(-c3ccccc3)cc2/C=C2\SC(=S)N(CCCCCC(=O)O)C2=O)o1` was “inactive”; that for `CCOC(=O)c1nnn(CC(=O)Nc2cccc(F)c2)c1C(=O)OCC` was “inactive”.
The value for `CCN(CC)c1ccc(C(=O)NNC(=O)CCc2nc3ccccc3c(=O)[nH]2)cc1` was “inactive”; that for `CCS(=O)(=O)c1cc([N+](=O)[O-])c(Sc2ccccc2N)s1` was “inactive”.
The entry for `OC(C#CCN1CCOCC1)(c1ccccc1)C1CCCCC1` (configuration not stated) is “inactive”; for `O=C(Nc1ccccc1)c1nnsc1S(=O)(=O)c1ccc(Cl)cc1` it is 33.9 (active); for `O=C1c2ccccc2C(=O)N1c1cccc2ccccc12` it is “inactive”.
On to `CCCC1OC23CCCCC2C(C#N)(C#N)C1(C#N)C(=N)O3` (configuration not stated), for which the B-score entry is “inactive”.
Turning to `COC(=O)c1ccc(C2C3=C(Nc4nnnn42)c2ccccc2OC3)cc1` (configuration not stated), the B-score was 27.7 (active).
Consider `Cc1ccnc(N2CCCC(C(=O)NC3CC3)C2)n1` (configuration not stated), for which the B-score result was “inactive”.
`O=C(CSC1=NS(=O)(=O)c2cc(F)ccc2N1)Nc1ccccc1F`: the B-score entry was “inactive”.
Consider `CCCCn1c(N)c(N(CC(C)C)C(=O)CSc2ccc([N+](=O)[O-])cc2)c(=O)[nH]c1=O`, for which the B-score result is “inactive”.
As to `COc1ccc(CCNC(=O)C(=O)NCC2OCCN2S(=O)(=O)c2ccc(F)cc2)cc1OC` (configuration not stated), the B-score entry is “inactive”.
With `CC(C)(C)N(Cc1ccccc1)C(=O)c1ccncc1`, the B-score result is “inactive”.
The entry for `CN1CCN(/N=C/c2ccc(C#N)cc2)CC1` is “inactive”; for `Cc1cc2oc3ccc(NCCC4CCCN4C)cc3c(=O)c2cc1C` (configuration not stated) it is 27.5 (active).
The entry for `CC(C)(C)NC(=O)CN(C(=O)c1csnn1)c1ccccc1-c1ccccc1` is “inactive”.
For `CC(C)(C)SCCNC(=O)c1cccc([N+](=O)[O-])c1`, the B-score entry is “inactive”.
On to `NC(=O)C1CCN(C(=O)CC2C(=O)NCCN2Cc2cccc(Oc3ccccc3)c2)CC1` (configuration not stated), for which the B-score result is “inactive”.
The entry for `Cc1ccc(S(=O)(=O)NC2CCCCCC2)cc1C(N)=O` is “inactive”.
The value for `CC(C)C(=O)Nc1cccc(NC(=S)NC(=O)C(c2ccccc2)c2ccccc2)c1` was “inactive”; that for `CCOc1ccc(C(C)C)cc1S(=O)(=O)n1nc(C)cc1C` was “inactive”; that for `COc1ccc(C(=O)NNC(=S)NC(=O)c2ccccc2[N+](=O)[O-])cc1` was “inactive”.
The entry for `O=C(/C=C/c1ccc(Cl)c([N+](=O)[O-])c1)c1ccc(O)cc1` is “inactive”; for `CCCCN1C(N)=NC[C@@H]1CC1CCCCC1` it is 36.9 (active).
In the case of `Cc1ccc(-n2[nH]c(C)c(/C=N/N3C(=O)c4cccc5cccc(c45)C3=O)c2=O)cc1`, the B-score is 104 (active).
The value for `C=CCC1=C/C(=C\c2c(N)n3nc(CC(=O)N4CCOCC4)sc3nc2=O)C=C(OC)C1=O` was “inactive”.
The value for `Cc1ccc(C(=O)C[n+]2cc(-c3ccccc3)n3c2CCCCC3)cc1` was “inactive”; that for `NS(=O)(=O)c1ccc(NC(=O)COC(=O)C2(c3ccc(F)cc3)CCCC2)cc1` was “inactive”; that for `COc1ccc2c(c1)OC(O)(C(F)(F)C(F)F)CC2=O` (configuration not stated) was 79.7 (active).
The entry for `O=C(CSc1nnc(-c2c[nH]c3ccccc23)n1-c1ccc(F)cc1)NCc1ccco1` is “inactive”; for `CCCC[C@@H]1CN=C(N)N1CCCC` it is “inactive”; for `CCOC(=O)c1cc2cc(C)ccc2[nH]1` it is “inactive”.
Turning to `Cc1cc(OCCOc2cccc3cccnc23)c(C)cc1Cl`, the B-score entry was “inactive”.
The entry for `COCOc1cc(O)c(C(=O)/C=C/c2ccc(OCOC)c(OCOC)c2)c(OCOC)c1` is “inactive”.
The value for `COc1cc(/C=C2/C(=O)NN(c3cccc(Cl)c3)C2=O)cc(Br)c1O` was 45.3 (active).
For `CC(C)Oc1ccc(CCC(=O)NNC(=S)NCc2ccccc2)cc1`, the B-score entry is “inactive”.
With `O=C1Cc2ccccc2Sc2ccc(Cl)cc21`, the B-score was 28.3 (active).
The value for `CCN(CC(=O)NC(=O)NCc1ccccc1)Cc1nc2ccccc2c(=O)[nH]1` was “inactive”.
